From ChEMBL document CHEMBL4513216, “Probing the Open Global Health Chemical Diversity Library for Multistage-Active Starting Points for Next-Generation Antimalarials” (ACS Infect Dis, 2020)

Test: Toxicity liver stage against HepG2, at 10uM
Format: cell-based
Parameters: test concentration 10 uM, cell line HepG2-A16-CD81EGFP
Details: human, HepG2-A16-CD81EGFP cells; read-out: INHIBITION
Procedure, shortened: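 Uninfected HepG2-A16-CD81EGFP cells, 3 × 10^3 per well, 1536-well, plated on prespotted compound at 10 μM final, parasite-free screening media added to match infected plates; puromycin 10 μM positive, DMSO 0.5% negative; run in parallel with 48 h PbLuc assay at 37 °C, 5% CO2; viability by CellTiter-Glo luminescence, normalized to controls.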

Compound | cytotoxicity at 10 µM [%]
CN1C(=O)C2(CC(=O)Nc3[nH]ncc32)c2cc(Cl)ccc21 (stereo not given) | -1.89
COCCn1cnc2ccc(NC(=O)CCCn3cccn3)cc2c1=O | 6.43
COC1CCN(C(=O)Cn2ccc3ccccc32)CC1 | -12.7
O=S(=O)(c1cc(F)cc(F)c1)N1CCC(Oc2ccc(Cl)cn2)CC1 | -4.63
CCC(CNC(=O)OC)(OC)c1ccccc1 (stereo not given) | 1.37
CN1CC[C@@H]2[C@@H]1CCN2Cc1ccc2c(c1)OCO2 | 3.11
CN1CC2(CCCCN2C(=O)c2ccsc2)CC1=O (stereo not given) | 2.73
N#CCC(=O)NCc1nnc2n1CCN(Cc1nccs1)C2 | -149
O=C(NCCc1ccncc1)[C@H]1CC[C@@H]2[C@@H](CCN2C2CCC2)O1 | -2.3
Cn1nnc2c1C(COCC1CC1)CN(C(=O)Cc1ccccn1)C2 (stereo not given) | 13.5
CCCc1nnc2sc(-c3cc(C(C)C)n[nH]3)nn12 | 17.7
COc1ccc(NC(=O)c2cnc(N(C)C3CCCCC3)nc2N)cc1 | -3.64
Cc1ccccc1N1CC2(CCN(S(=O)(=O)c3cccs3)C2)CC1=O (stereo not given) | 14.1
Cn1cnc2c1C(COCc1cccnc1)N(Cc1ccccn1)CC2 (stereo not given) | -13.3
O=C(CCC(=O)NCc1cccc(Br)c1)NCCN1CCCC1 | 10
CCN(c1ccccc1C(=O)O)S(=O)(=O)c1cccc2cccnc12 | 1.28
Cc1nc(N2CCN(C(=O)C3CCCC3)CC2)c2c(n1)c(C)nn2C | 6.97
CCn1cc(CN(C)S(=O)(=O)c2ccccc2)cn1 | 11.9
Cc1ccc(CNC(=O)c2cc(C)n(C)n2)o1 | 0.25
Cc1c(Cl)cccc1N1CC(c2nnc(N)s2)CC1=O (stereo not given) | 7.38
Cc1nn(C)c(C)c1NC(=O)CCn1ncc2ccccc21 | 10.8
COc1ccc(C2=NOC(CO)C2)cc1 (stereo not given) | 11.2

Compound | cytotoxicity at 10 µM [%]
COc1ccc(NC(=O)c2cnc(C3CCN(C)CC3)nc2C)cc1 | -1.46
COCC(=O)N1CCN(C)CC(Cc2cc(N(C)C)ncn2)C1 (stereo not given) | -1.79
CC(=O)N1CCCCC[C@@H]2[C@@H]1[C@H](c1cccc(F)c1)CN2C(=O)C1CC1 | 6.75
COc1ccccc1C1(O)CCCN(C(=O)c2csc(C(C)=O)c2)C1 (stereo not given) | -1.41
COc1cccc(CCC2CCCCN2)c1 (stereo not given) | -1.73
Cc1cc(-c2cnc(N3CCNC(=O)C3)nc2-c2ccc(C)o2)on1 | -5.77
CNC(=O)COC(=O)c1ccn(-c2ccc(Cl)c(Cl)c2)n1 | 20.9
Cc1csc(CN(C)S(=O)(=O)c2ccc(C)c(N(C)C)c2)n1 | 13.7
CC(=O)N1CCN(C(=O)c2ccc(-c3cccc(C)c3)[nH]c2=O)CC1 | 3.64
CC(C)c1cc(NC(=O)CNC2CCc3nc(C(C)C)nn3C2)on1 (stereo not given) | 0.246
O=S(=O)(CCc1ccccc1Cl)CC(O)CO (stereo not given) | 10.7
CS(=O)(=O)CCC(=O)N1CCC(c2cccc(F)c2)C1 (stereo not given) | 3.71
COC(C)c1noc(CN(C)c2ncc(Br)cn2)n1 (stereo not given) | -1.26
Cc1cc(NC(=O)CN2CCc3c(nc(C(C)C)n3C)C2)n(C)n1 | -4.94
Cc1c(C2CC2)n[nH]c1NC(=O)C1CCCN(C(=O)NCC(C)C)C1 (stereo not given) | 13.9
CCc1ocnc1C(=O)Nc1ccc2ccn(CCN(C)C)c2c1 | 4.81
CC(=O)N1CCC(CCNC(C)Cc2ccc(F)cc2)CC1 (stereo not given) | -11.4
Cc1n[nH]c(C)c1NC(=O)NCc1cc[nH]n1 | -5.18
CNc1cc2c(nn1)CCN(C(=O)c1ccc(-n3cccn3)nc1)C2 | -4.78
O=C(c1ccc2c(c1)[nH]c(=O)n2C1CCCC1)N1CCCSCC1 | -41.2
CCN1CCN(c2ccc(NC(=O)CC(C)C)c(C)c2)CC1 | -8.87
Cc1ccc(N2CCc3ncnc(C)c3CC2)nn1 | -93.6

Compound | cytotoxicity at 10 µM [%]
CO[C@H]1CO[C@@]2(CCCN(C(=O)N(C)C)C2)C1 | -97.4
Cn1cnc2c(-c3cccnc3)nc(C3CCN(S(C)(=O)=O)CC3)cc21 | -118
c1cncc(CN2CCn3cc(CN4CCCCC4)nc3C2)c1 | -102
Cc1ccc(N2C[C@H]3OCC[C@H]3[C@H](C(=O)NC3CCCC3)C2)nn1 | -75.6
Cc1cnc(C(=O)N2C[C@@H](NS(C)(=O)=O)[C@@H]3OCCC[C@@H]32)cn1 | -89.7
CS(=O)(=O)NCc1ncn2c1CN(C(=O)C1CCCCC1)CCC2 | -71.2
Cc1cc(C(=O)N2CCc3ncc(CN4CCOCC4)n3CC2)no1 | 3.76
CCOCCn1nc(C)cc1C(=O)N(C)Cc1cccc2ncccc12 | 4.2
CCc1noc(CNc2nc(-c3cccnc3)nc3c2CCNCC3)n1 | 0.562
Cc1ccc(CN(C)Cc2cnc(N3CCOCC3)s2)o1 | -8.46
O=C(c1ccc(-n2cccn2)cc1Cl)N1CCCC(O)(CO)C1 (stereo not given) | -0.226
Cc1cc(=O)c(C(=O)N2CCC(C(O)Cc3ccccc3)CC2)c(C)[nH]1 (stereo not given) | 12.2
CC1=CC[C@@H]2CN(C(=O)c3ccc(-c4nnn(C)n4)cc3)C[C@@H]2C1 | 7.16
COCc1noc(-c2ccc(N3CCCCC3CCCO)nc2)n1 (stereo not given) | -3.31
CC(C)OC(=O)N1CCC(Cc2ccc(C(=O)O)cc2)C1 (stereo not given) | 3.38
CN1CCCC2(CCN(c3cc(C(F)(F)F)nc(N(C)C)n3)C2)C1=O (stereo not given) | 13.1
Cc1nc(C(C)C)ncc1C(=O)N1CCC(c2ccccc2C(=O)O)C1 (stereo not given) | 1.93
CCCn1nccc1C(=O)N1CCCC(C(=O)CCc2ccccc2)C1 (stereo not given) | -1.08
CC[C@@]1(O)CCN(C(=O)CCSCc2ccc(F)cc2)C[C@H]1O | 0.264
Cc1cc(NC(C)c2nncn2C2CCCC2)n2nc(C)cc2n1 (stereo not given) | 5.99
O=C(Nc1ccc(F)c(F)c1)N1CCC2(CCC(=O)N(C3CC3)C2)CC1 | -0.381
Cc1ccc(C(=O)N2CCCC(Nc3ccc(F)cc3)C2)cc1 (stereo not given) | -3.53

Compound | cytotoxicity at 10 µM [%]
O=S(=O)(c1ccc(-c2cnco2)cc1)N1CCC2(CCCNC2)C1 (stereo not given) | -27.3
CCn1nc(C)cc1C(=O)N1CCCN(CCCc2ccccc2)CC1 | -1.45
CCn1cncc1Cn1ncc2ccccc2c1=O | 3.7
COCCN1CCCC(O)(CN2CCN(Cc3ccncc3)CC2)C1=O (stereo not given) | -8.24
CN1CCCN(S(=O)(=O)c2cccc(C(=O)N3CCCCCC3)c2)CC1 | -5.9
CCc1nnc(SCC(=O)N2CCc3[nH]nc(C4CCC4)c3C2)o1 | -5.22
CSc1cccc(CNC(=O)[C@H]2CNC[C@H](C(=O)N3CCOCC3)C2)c1 | -1.74
Cc1nc(-c2ccncc2)ncc1C(C)NC(=O)CN1CCCCC1 (stereo not given) | 1.47
CC(=O)NCCCC(=O)N1CCc2[nH]c(-c3ccccc3)nc2C1 | -3.73
Cc1ccc(CN(C)C(=O)c2n[nH]c(N)c2-c2ccccc2)o1 | -4.81
COC(=O)C1Cc2nc[nH]c2CN1Cc1ccc(Sc2ncccn2)o1 (stereo not given) | -3.94
Cn1ccc(C(=O)N2CCC(Cc3cnc4[nH]ccc4c3)CC2)n1 | 8.77
CNc1cncc(C2CCCN2Cc2ccccn2)n1 (stereo not given) | 0.0241
Cc1noc(CN(C)CC(c2cccs2)N2CCOCC2)n1 (stereo not given) | -0.524
Cc1cccc(C(CNC(=O)NCc2cc[nH]n2)N2CCOCC2)c1 (stereo not given) | -9.19
CCn1nc2c(cc1=O)CN(Cc1nc(-c3ccco3)no1)CC2 | -3.34
Cn1cc(C2CCCN2Cc2csc(Cc3ccccc3)n2)cn1 (stereo not given) | -1.19
CCN1CCN(C2CCN(Cc3noc(C4CC4)n3)CC2)C1=O | -8.69
COCC(C)NC(=O)c1cc(C)n(-c2cccc(OC)c2)c1C (stereo not given) | -13.9
c1ccc2cc(OCCCN3CCn4c(nnc4C4CC4)C3)ccc2c1 | -11.3
Cc1cnn(CC2CCCCN2C(=O)c2ccc3nncn3c2)c1 (stereo not given) | -8.66
Cc1ccccc1OCCN(C)C(=O)NC(C)c1nncn1C (stereo not given) | -12.5

Compound | cytotoxicity at 10 µM [%]
COC(=O)C(c1cc(F)ccc1F)N(C)C(=O)c1ccccn1 (stereo not given) | -2.72
N#Cc1ccc(OCCCN2CCOC(Cn3cncn3)C2)cc1 (stereo not given) | -0.0581
Cc1cc(C)n(CC2CCCN2CC(=O)N(C)CCC#N)n1 (stereo not given) | -14.8
Cc1ccc(-c2nnc(CN3CCc4nn(C)c(=O)cc4C3)o2)cc1 | -23.4
CN(c1cccnn1)C1CCN(C(=O)Cc2c[nH]c3ccccc23)CC1 | -20.1
Cn1cccc1C(=O)Nc1cc(F)ccc1OCC1CCCO1 (stereo not given) | -7.59
CC(=O)NC1CCCN(C(=O)NCc2ccc(-c3ccn[nH]3)cc2)C1 (stereo not given) | -7.84
CN(CC(=O)NC1(C#N)CCCC1)C1CCCN(c2cccnn2)C1 (stereo not given) | -9.75
Cc1ncsc1C(=O)NCc1cccs1 | -1.89
CC(C)c1cc(C(=O)NCCN2CCCS2(=O)=O)n[nH]1 | -9.91
CN(C(=O)NCc1ccncc1)C1CCN(c2ccccc2)C1=O (stereo not given) | -13.5
OC(COc1ccccc1)CN1CCC(c2ccn[nH]2)CC1 (stereo not given) | -3.76
Cc1nc(C)n(CC2CCCN(Cc3nc(C)c(C)o3)C2)n1 (stereo not given) | -2.68
O=C1COC2(CCN(Cc3nccs3)CC2)CN1c1ccccc1 | -114
CN1CCCn2c(nc(CNC(=O)c3ccsc3)cc2=O)C1 | 3.09
COCCNC(=O)C1CN(Cc2cccnc2)Cc2ccnn2C1 (stereo not given) | -76.1
O=C(Cc1ccccn1)N1CC[C@]2(C[C@@H](Oc3ncccc3F)CO2)C1 | -5.79
O=C(NCCc1cccnc1)c1nc2c(s1)CCCN2C(=O)C1CC1 | -91.5
CNC(=O)NCC1CCC2(CCN(C(=O)c3ccccn3)CC2)CO1 (stereo not given) | -102
O=C(c1ccoc1)N1CC[C@@H](N2CCOCC2)[C@@H]1Cc1ccccc1 | -82
CCN1CCc2c(CNC(=O)c3nccn3C)cncc2C1 | -109
CCS(=O)(=O)N1CCC2(CC1)CN(Cc1ccccn1)C(=O)CO2 | 3.01
